# Data as given in ChEMBL document CHEMBL3124904, “Second-generation derivatives of the eukaryotic translation initiation inhibitor pateamine A targeting eIF4A as potential anticancer agents” (Bioorg Med Chem, 2014).
# Assays:
# [1] = Half life in RPMI media at 1 uM by HPLC analysis in presence of fetal bovine serum; format: ADME; details: cattle
# In short: (§1)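 Compound added from DMSO stock to pre-heated RPMI 1640 (1.8 mL) plus 0.2 mL human AB male serum or FBS, or to 2 mL RPMI alone, at final 1 or 10 μM. Samples analysed by HPLC at pH 9.5 (formic acid/ammonia in acetonitrile/water), with conversion taken from the substrate/internal standard peak ratio. Run in triplicate; half-lives ± SD.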
# [2] = Half life in RPMI media at 10 uM by HPLC analysis in presence of human blood serum; format: ADME; in short: as §1
# [3] = Selectivity ratio of IC50 for MEF to IC50 for human Jurkat T cells; format: cell-based; details: mouse (MEF) and human (Jurkat T cells), read-out: Ratio IC50
# [4] = system: MEF; experiment: Antiproliferative activity against MEF after 72 hrs by MTT assay; format: cell-based; details: Mus musculus
# [5] = Selectivity ratio of IC50 for MEF to IC50 for human HeLa cells; format: cell-based; details: mouse (MEF) and human (HeLa cells), read-out: Ratio IC50
# [6] = Binding affinity to eIF4A1/2 in rabbit reticulocyte lysate assessed as inhibition of cap-dependent translation after 1.5 hrs by dual luciferase reporter gene assay; set-up: species or system Oryctolagus cuniculus
# In short: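 Capped bicistronic reporter mRNA: cap-dependent firefly luciferase first cistron, HCV IRES-driven Renilla second cistron. Transcribed in vitro with SP6 from the BamHI-linearised plasmid. 200 ng RNA translated in rabbit reticulocyte lysate with 70 mM KCl, 2 mM DTT, RNasin and compound in DMSO (5% v/v final), 30 °C for 1.5 h. Dual luciferase readout. Duplicates, 4 independent assays, mean IC50 by curve fit.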
# [7] = Antiproliferative activity against human Jurkat T cells after 72 hrs by MTT assay; format: functional, cell-based
# In short: (§2)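 HeLa and SK-MEL2 grown in DMEM, Jurkat in RPMI 1640, each with 10% FBS and penicillin-streptomycin, at 37 °C and 5% CO2. Adherent cells seeded at 2000/well and left to recover overnight; Jurkat seeded at 5000/well with no recovery. Compound added in DMSO (0.1% final), then 72 h incubation and MTT readout.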
# [8] = system: HeLa; experiment: Antiproliferative activity against human HeLa cells after 72 hrs by MTT assay; format: functional, cell-based; in short: as §2
# [9] = system: Jurkat; experiment: Immunosuppressive activity in human Jurkat T cells assessed as inhibition of IL-2 transcription; format: functional, cell-based
# [10] = Antiproliferative activity against human Jurkat T cells assessed as DNA synthesis level after 24 hrs by thymidine incorporation assay; format: functional, cell-based
# In short: (§3)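 Cells kept at 37 °C, 5% CO2 with penicillin-streptomycin and 10% FBS. Adherent lines seeded at 2000 cells/well and left to recover overnight; Jurkat seeded at 5000 cells/well with no recovery period. Compound added in DMSO (0.1% final, vehicle-only control) at 0.001–100 nM over 10 wells. DNA synthesis read out after 24 h. Mean IC50 from at least 3 independent assays.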
# [11] = system: RKO; experiment: Antiproliferative activity against human RKO cells assessed as DNA synthesis level after 24 hrs by thymidine incorporation assay; format: functional, cell-based; in short: as §3
# [12] = target: T1, DNA polymerase subunit gamma-1 (Homo sapiens, UniProt P54098); experiment: Inhibition of DNA polymerase-gamma (unknown origin) assessed as incorporation of Br(d)UTP by colorimetric analysis
# T1 sequence (P54098 whole entry): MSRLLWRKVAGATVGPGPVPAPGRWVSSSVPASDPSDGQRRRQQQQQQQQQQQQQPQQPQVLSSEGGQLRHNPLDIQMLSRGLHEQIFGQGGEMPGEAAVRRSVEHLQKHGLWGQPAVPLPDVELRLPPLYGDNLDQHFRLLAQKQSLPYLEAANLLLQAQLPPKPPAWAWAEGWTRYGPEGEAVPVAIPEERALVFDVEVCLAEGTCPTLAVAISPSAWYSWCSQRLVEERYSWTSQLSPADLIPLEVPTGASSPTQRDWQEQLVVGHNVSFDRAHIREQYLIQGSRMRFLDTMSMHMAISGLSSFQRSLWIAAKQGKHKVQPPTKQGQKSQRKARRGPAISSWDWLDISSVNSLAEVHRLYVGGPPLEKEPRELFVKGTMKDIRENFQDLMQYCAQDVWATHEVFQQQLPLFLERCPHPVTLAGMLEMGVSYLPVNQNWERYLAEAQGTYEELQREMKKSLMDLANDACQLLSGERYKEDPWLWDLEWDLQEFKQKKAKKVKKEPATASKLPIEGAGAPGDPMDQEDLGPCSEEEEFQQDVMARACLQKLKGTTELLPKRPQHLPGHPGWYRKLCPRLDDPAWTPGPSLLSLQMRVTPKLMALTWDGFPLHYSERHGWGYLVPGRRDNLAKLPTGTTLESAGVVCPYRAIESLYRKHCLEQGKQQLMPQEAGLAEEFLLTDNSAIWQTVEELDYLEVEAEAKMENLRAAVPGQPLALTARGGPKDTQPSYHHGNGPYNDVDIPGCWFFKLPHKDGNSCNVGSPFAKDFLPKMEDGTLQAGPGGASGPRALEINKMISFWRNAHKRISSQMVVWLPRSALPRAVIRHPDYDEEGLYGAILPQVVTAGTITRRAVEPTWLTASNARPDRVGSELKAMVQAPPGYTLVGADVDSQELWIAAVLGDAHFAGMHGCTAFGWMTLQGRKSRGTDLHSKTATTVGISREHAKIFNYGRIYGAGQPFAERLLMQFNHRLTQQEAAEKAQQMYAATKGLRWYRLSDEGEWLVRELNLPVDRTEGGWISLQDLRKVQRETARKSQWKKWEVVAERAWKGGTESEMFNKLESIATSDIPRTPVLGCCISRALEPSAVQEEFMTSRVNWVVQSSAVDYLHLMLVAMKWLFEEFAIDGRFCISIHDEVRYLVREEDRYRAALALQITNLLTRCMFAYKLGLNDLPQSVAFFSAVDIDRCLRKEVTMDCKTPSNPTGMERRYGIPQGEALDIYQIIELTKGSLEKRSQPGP
structure (smiles),measurement,setting,value
CC(/C=C/C(C)=C/[C@@H]1Cc2nc(cs2)CCCCC(=O)O[C@@H](C)C/C(C)=C/C=C\C(=O)O1)=C\CN(C)C,t1/2,[1],19.9 h
same,t1/2,[2],13 h
same,selectivity ratio,[3],5
same,IC50,[4],> 50 nM
same,selectivity ratio,[5],5
same,IC50,[6],21.5 nM
same,IC50,[7],11 nM
same,IC50,[8],9.8 nM
same,IC50,[9],0.81 nM
same,IC50,[10],3 nM
same,IC50,[11],1.2 nM
same,IC50,[12],3000 nM
